Measured values: ChEMBL document CHEMBL1828562, “Aryl H-phosphonates 17: (N-aryl)phosphoramidates of pyrimidine nucleoside analogues and their synthesis, selected properties, and anti-HIV activity” (J Med Chem, 2011)
Activity calls are given as the source filed them. No cut-off for these calls is given here.

Experiments:
[1] = Cytotoxicity against human CEM-T4 cells assessed as cell viability at 200 uM after 7 days by MTT assay; assay type: cell-based; settings: cem-t4, 168 h
Method in brief: (§1)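 CEM-T4 cells cultured at 37 °C, 5% CO2 in RPMI/10% FCS containing compound, with neat medium as control. After 7 days, MTT (5 mg/mL solution) added for 3 h at 37 °C. Cells centrifuged, supernatant removed, formazan dissolved in DMSO and read at 560 nm. CC50 and CC90 determined on mock-infected cells.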

[2] = system: Human immunodeficiency virus 1; experiment: Antiviral activity against HIV1 infected in human CEM-T4 cells assessed as reduction in viral protein p24 production preincubated for 24 hrs measured after 8 days by MTT assay; assay type: functional, organism-based; settings: Human immunodeficiency virus 1, CEM-T4
Method in brief: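 CEM-T4 cells, 20000 per well in 200 μL, preincubated 24 h at 37 °C, 5% CO2 in RPMI/10% FCS containing compound at 0,001–20 μM. Cells then inoculated with a known amount of HIV. Viral p24 read after 8 days by the MTT method. Triplicate cultures per concentration.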

[3] = Selectivity index, ratio of CC50 for human CEM-T4 cells to EC50 for HIV1 infected human CEM-T4 cells; assay type: toxicity, cell-based; settings: read-out: Ratio CC50/EC50
Method in brief: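 Selectivity index calculated as CC50/EC50, both measured in CEM-T4 cells, and rounded.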

[4] = Cytotoxicity against human CEM-T4 cells assessed as cell viability after 7 days by MTT assay; assay type: cell-based; method in brief: as §1
[5] = Dissociation constant, pKa of the compound in aqueous solution; assay type: physicochemical
[6] = Chemical stability of the compound in RPMI cell culture media assessed as half life at 2 mM; assay type: physicochemical
Method in brief: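 Compound at 2 mM incubated in RPMI/FBS 9:1 (v/v) at 37 °C. Decomposition followed by HPLC on a C18 column. Half-life calculated from the degradation course.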

[7] = molecular target: Human immunodeficiency virus type 1 reverse transcriptase (Human immunodeficiency virus 1) (UniProt Q72547); experiment: Inhibition of HIV1 recombinant reverse transcriptase at <= 3 uM preincubated for 5 mins measured after 1 hr by electrophoresis analysis
Method in brief: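 Recombinant HIV-1 RT preincubated 5 min at 45 °C with compound in 50 mM Tris-HCl pH 8.3, 75 mM KCl, 3 mM MgCl2, 10 mM DTT. Started with dNTPs (50 μM final) and run 60 min at 45 °C. Products resolved on 12% denaturing PAGE and imaged by autoradiography. Fully extended product quantified.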

[8] = system: Human immunodeficiency virus 1; experiment: Antiviral activity against HIV1 infected in human CEM/TK- cells assessed as inhibition of virus-induced cytopathogenicity; assay type: functional, organism-based
[9] = system: Human immunodeficiency virus 1; experiment: Antiviral activity against HIV1 infected in human CEM/TK+ cells assessed as inhibition of virus-induced cytopathogenicity; assay type: functional, organism-based
[10] = Chemical stability of the compound in RPMI cell culture media assessed as compound decomposition by HPLC analysis in presence of human MT4 cells; assay type: ADME, cell-based
Method in brief: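 Compound incubated at 37 °C in RPMI cell culture medium in the presence of MT-4 cells. Degradation rate and decomposition products followed by HPLC on a C18 column.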

[11] = Cytotoxicity against human CEM-T4 cells assessed as cell viability at 50 uM after 7 days by MTT assay; assay type: cell-based; settings: cem-t4, 168 h; method in brief: as §1
[12] = Cytotoxicity against human CEM-T4 cells assessed as cell viability at 30 uM after 7 days by MTT assay; assay type: cell-based; settings: cem-t4, 168 h; method in brief: as §1

In the case of `Nc1ccccn1` [2-AMINOPYRIDINE], the Activity [1] is reported as “Non-toxic”, the EC50 [2] is reported as greater than 20 µM and the EC90 [2] is reported as greater than 20 µM. For the same compound, the selectivity ratio [3] was less than 10.
`Cc1cn([C@H]2C[C@H](N=[N+]=[N-])[C@@H](CO)O2)c(=O)[nH]c1=O` [ZIDOVUDINE] showed a CC50 at 168 h [4] greater than 200 µM, a CC90 at 168 h [4] greater than 200 µM and an EC50 [2] of less than 0.002 µM. The EC90 [2] was 0.005 µM and the selectivity ratio [3] was greater than 100000.
In the case of `Cc1cn([C@H]2C[C@H](N=[N+]=[N-])[C@@H](COP(=O)(O)Nc3ccncc3)O2)c(=O)[nH]c1=O`, the pKa [5] is reported as less than 8, the half-life at 2000 µM [6] is reported as greater than 120 h and the Activity [1] is reported as “Non-toxic”. For the same compound, the EC50 [2] was 0.0011 µM, the EC90 [2] was 0.006 µM and the selectivity ratio [3] was greater than 182000. For the same compound, the inhibition [7] was “inactive”, the inhibition [8] was “inactive” and the inhibition [9] was “Active”. For the same compound, the Stability [10] was “Stable”.
Work on `COc1ccc(N)cc1` yielded a pKa [5] of 4.58.
For `Nc1ccncc1` [DALFAMPRIDINE], the pKa [5] was 9.13, the Activity [1] was “Non-toxic” and the EC50 [2] was greater than 20 µM. It also gave an EC90 [2] greater than 20 µM and a selectivity ratio [3] of less than 10.
Compound `Nc1ccc(Cl)cc1` [4-CHLOROANILINE] has a pKa [5] of 3.99.
Work on `O=c1ccn([C@H]2CC[C@@H](COP(=O)(O)Nc3ccncc3)O2)c(=O)[nH]1` yielded a pKa [5] of less than 8, a half-life at 2000 µM [6] of 32.1 h and an EC50 [2] of 0.2 µM. For the same compound, the EC90 [2] was 1.35 µM, the selectivity ratio [3] was greater than 250 and the inhibition [8] was “inactive”. The Activity [11] was “Non-toxic”.
In the case of `Nc1cccnc1`, the pKa [5] is reported as 6.03, the Activity [1] is reported as “Non-toxic” and the EC50 [2] is reported as greater than 20 µM. For the same compound, the EC90 [2] was greater than 20 µM and the selectivity ratio [3] was less than 10.
For `O=c1ccn([C@H]2CC[C@@H](COP(=O)(O)Nc3ccccc3)O2)c(=O)[nH]1`, the inhibition [8] was “inactive”.
With `CCN(CC)CC.Cc1cn([C@H]2C[C@H](N=[N+]=[N-])[C@@H](COP(=O)(O)Nc3ccccc3)O2)c(=O)[nH]c1=O` the half-life at 2000 µM [6] was greater than 120 h, the CC50 at 168 h [4] was greater than 200 µM and the CC90 at 168 h [4] was greater than 200 µM. The EC50 [2] was 0.6 µM, the EC90 [2] was greater than 10 µM and the selectivity ratio [3] was greater than 300. For the same compound, the inhibition [8] was “inactive”.
For `Cc1cn([C@H]2C[C@H](N=[N+]=[N-])[C@@H](COP(=O)(O)Nc3cccnc3)O2)c(=O)[nH]c1=O`, the half-life at 2000 µM [6] was 73.3 h, the Activity [1] was “Non-toxic” and the EC50 [2] was 0.0023 µM. For the same compound, the EC90 [2] was 0.009 µM, the selectivity ratio [3] was greater than 87000 and the inhibition [7] was “inactive”. The inhibition [8] was “inactive”, the inhibition [9] was “Active” and the Stability [10] was “Stable”.
For `Cc1cn([C@H]2C[C@H](N=[N+]=[N-])[C@@H](COP(=O)(O)O)O2)c(=O)[nH]c1=O` [AZIDOTHYMIDINE MONOPHOSPHATE], the half-life at 2000 µM [6] was 3.6 h, the CC50 at 168 h [4] was 100 µM and the EC50 [2] was 0.01 µM. For the same compound, the selectivity ratio [3] was 10000.
Work on `O=c1ccn([C@H]2CC[C@@H](COP(=O)(O)Nc3cccnc3)O2)c(=O)[nH]1` yielded a half-life at 2000 µM [6] of 27.9 h, an EC50 [2] greater than 10 µM and an EC90 [2] greater than 10 µM. For the same compound, the selectivity ratio [3] was less than 3, the inhibition [8] was “inactive” and the Activity [12] was “Non-toxic”.
For `CCN(CC)CC.Cc1cn([C@H]2C[C@H](N=[N+]=[N-])[C@@H](COP(=O)(O)Nc3ccc(Cl)cc3)O2)c(=O)[nH]c1=O`, the half-life at 2000 µM [6] was greater than 120 h, the CC50 at 168 h [4] was 290 µM and the CC90 at 168 h [4] was 360 µM. It also gave an EC50 [2] of 0.02 µM, an EC90 [2] of 0.1 µM and a selectivity ratio [3] of 14500. The inhibition [8] was “inactive”.
